A value given as a limit tells only on which side of the number the result lay.

The target in experiment [1] is Histamine H3 receptor (Mus musculus) (UniProt P58406). Put plainly: In vivo effects in mice against H3 receptor on N6-methylhistamine levels in brain (following oral dosing of compound). In kind it is functional, organism-based. In a few lines: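 Swiss mice fasted 24 h, dosed orally; decapitated 90 min later and cerebral cortex homogenized in ice-cold 0.4 M perchloric acid. Nτ-methylhistamine measured by radioimmunoassay.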
Chain of Histamine H3 receptor (Mus musculus) (P58406 whole entry): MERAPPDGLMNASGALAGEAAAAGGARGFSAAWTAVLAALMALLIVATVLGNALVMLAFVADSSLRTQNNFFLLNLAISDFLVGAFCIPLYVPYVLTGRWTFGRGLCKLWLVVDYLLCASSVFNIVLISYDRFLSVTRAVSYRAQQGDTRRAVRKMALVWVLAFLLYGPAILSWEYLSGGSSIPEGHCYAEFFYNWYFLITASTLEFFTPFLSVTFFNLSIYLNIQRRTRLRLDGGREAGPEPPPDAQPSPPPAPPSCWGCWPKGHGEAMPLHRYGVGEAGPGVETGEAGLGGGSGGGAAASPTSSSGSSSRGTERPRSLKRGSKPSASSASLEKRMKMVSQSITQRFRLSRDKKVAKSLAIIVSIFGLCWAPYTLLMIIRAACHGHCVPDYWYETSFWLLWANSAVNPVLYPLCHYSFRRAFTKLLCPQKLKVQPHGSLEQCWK

Experiment [2] has as its target T1, Histamine H3 receptor (Homo sapiens, UniProt Q9Y5N1). Put plainly: Displacement of [125I]iodoproxyfan from human histamine H3 receptor expressing CHO cells. Format: cell-based.
Experiment [3] deals with T1, Histamine H3 receptor. As to the kind of experiment: biochemical.
In experiment [4] the target is Histamine H3 receptor (Cavia porcellus, UniProt Q9JI35). Put plainly: Potency at histamine H3 receptor subtype, was tested on guinea pig right ileum. Format: tissue-based. As to conditions: read-out: pA2 (converted).
Chain of Histamine H3 receptor (Cavia porcellus, UniProt Q9JI35) (Q9JI35 whole entry): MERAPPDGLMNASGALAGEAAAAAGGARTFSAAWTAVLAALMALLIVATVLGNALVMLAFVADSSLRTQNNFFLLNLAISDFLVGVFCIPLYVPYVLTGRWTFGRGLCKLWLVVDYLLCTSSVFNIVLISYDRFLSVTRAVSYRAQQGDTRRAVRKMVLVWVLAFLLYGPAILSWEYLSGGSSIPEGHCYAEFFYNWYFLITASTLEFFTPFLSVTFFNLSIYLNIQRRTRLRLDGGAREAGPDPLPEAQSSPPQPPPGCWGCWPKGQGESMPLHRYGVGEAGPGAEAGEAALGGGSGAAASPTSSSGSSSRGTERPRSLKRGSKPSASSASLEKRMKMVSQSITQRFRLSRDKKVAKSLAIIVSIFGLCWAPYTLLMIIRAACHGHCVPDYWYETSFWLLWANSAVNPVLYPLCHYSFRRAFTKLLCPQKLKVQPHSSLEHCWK
A further experiment has as its target Histamine H2 receptor (Cavia porcellus, UniProt P47747). Put plainly: Potency at histamine H2 receptor subtype, was tested on guinea pig right atrium. Format: tissue-based, Cardiac atrium. As to conditions: read-out: pA2 (converted).
The next experiment concerns the target Histamine H1 receptor (Cavia porcellus, UniProt P31389). As to the kind of experiment: Potency at histamine H1 receptor subtype, was tested on guinea pig right ileum. Format: tissue-based. To be noted: read-out: pA2 (converted).
Experiment [5] deals with Histamine N-methyltransferase (Rattus norvegicus, UniProt Q01984). As to the kind of experiment: Compound was tested against histamine N-methyl-transferase in rat brain [EC 2.1.1.8](relative weak affinity on rat enzyme). Format: tissue-based.
Chain of Histamine N-methyltransferase (Q01984 whole entry): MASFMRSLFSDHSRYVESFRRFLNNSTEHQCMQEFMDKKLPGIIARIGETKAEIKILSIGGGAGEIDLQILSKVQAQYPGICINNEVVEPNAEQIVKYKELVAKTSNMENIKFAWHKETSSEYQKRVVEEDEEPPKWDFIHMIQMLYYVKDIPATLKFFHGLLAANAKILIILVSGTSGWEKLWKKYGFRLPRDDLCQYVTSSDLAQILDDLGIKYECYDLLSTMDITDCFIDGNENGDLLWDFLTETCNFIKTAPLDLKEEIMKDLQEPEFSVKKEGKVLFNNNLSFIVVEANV

T1 sequence (Q9Y5N1 whole entry): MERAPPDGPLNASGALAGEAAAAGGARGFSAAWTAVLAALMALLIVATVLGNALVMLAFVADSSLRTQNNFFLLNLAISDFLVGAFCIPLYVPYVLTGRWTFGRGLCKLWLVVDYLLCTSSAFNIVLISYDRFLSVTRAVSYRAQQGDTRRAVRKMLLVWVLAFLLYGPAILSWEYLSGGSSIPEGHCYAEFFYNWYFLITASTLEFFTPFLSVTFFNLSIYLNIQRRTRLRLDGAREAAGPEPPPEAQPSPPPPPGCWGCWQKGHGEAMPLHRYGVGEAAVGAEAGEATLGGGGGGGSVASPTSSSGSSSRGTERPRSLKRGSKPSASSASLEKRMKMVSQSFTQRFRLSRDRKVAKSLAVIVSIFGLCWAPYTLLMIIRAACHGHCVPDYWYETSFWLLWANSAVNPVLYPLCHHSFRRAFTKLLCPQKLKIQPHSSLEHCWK
Chain of Histamine H1 receptor (P31389 whole entry): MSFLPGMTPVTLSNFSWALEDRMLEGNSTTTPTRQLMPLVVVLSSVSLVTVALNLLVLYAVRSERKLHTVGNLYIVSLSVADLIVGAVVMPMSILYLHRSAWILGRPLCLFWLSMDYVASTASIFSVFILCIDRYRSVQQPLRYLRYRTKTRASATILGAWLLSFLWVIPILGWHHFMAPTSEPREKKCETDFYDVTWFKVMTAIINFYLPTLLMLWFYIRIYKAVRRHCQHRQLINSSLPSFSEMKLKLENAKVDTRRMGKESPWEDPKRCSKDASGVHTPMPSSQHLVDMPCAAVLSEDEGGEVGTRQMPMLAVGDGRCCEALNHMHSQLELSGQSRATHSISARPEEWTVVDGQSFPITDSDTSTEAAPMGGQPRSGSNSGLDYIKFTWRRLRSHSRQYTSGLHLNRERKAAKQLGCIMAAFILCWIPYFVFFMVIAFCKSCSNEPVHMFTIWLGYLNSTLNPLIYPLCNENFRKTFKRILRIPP
Chain of Histamine H2 receptor (P47747 whole entry): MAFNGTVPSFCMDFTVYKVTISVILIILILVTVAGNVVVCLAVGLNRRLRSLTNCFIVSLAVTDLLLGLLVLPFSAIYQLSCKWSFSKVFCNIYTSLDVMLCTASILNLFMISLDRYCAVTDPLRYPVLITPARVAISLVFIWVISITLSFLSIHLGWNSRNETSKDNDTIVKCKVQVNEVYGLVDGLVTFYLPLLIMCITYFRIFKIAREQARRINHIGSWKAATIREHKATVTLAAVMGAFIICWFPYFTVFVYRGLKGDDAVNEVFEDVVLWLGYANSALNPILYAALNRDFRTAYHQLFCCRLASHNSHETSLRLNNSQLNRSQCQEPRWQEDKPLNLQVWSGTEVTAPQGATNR

On to `C(=C\c1ccc(OCc2ccc(CN3CCCCC3)cc2)cc1)/c1ccccc1`, for which the ED50 in experiment [1] is greater than 10 mg/kg. At Histamine H3 receptor [2], this molecule displayed a Ki of 761 nM.

As to `CCN(CC)Cc1ccc(COc2ccc(C(C)=O)cc2)cc1`, the ED50 in experiment [1] amounted to 3.4 mg/kg. The same molecule displayed a Ki at Histamine H3 receptor [2] of 91 nM.

`Clc1ccc(OCc2ccc(CN3CCCCC3)cc2)cc1` had an ED50 in experiment [1] greater than 10 mg/kg. At Histamine H3 receptor [2], this molecule registered a Ki of 124 nM.

Molecule `c1cc(CN2CCCCC2)ccc1COc1ccc2c(c1)CCCC2` showed an ED50 in experiment [1] of 3.5 mg/kg. Also, the Ki at Histamine H3 receptor [2] came to 92 nM.

On to `CCCOc1ccc(OCc2ccc(CN3CCCCC3)cc2)cc1`, for which the 50% effect level in experiment [1] (ED50) was put at a dose of 10 mg/kg. Further, the Ki on Histamine H3 receptor [2] is 88 nM.

As for `O=[N+]([O-])c1ccc(OCCCCCN2CCCC2)cc1`, the ED50 in experiment [1] is 1.1 mg/kg. In addition, the Ki at Histamine H3 receptor [3] was 39 nM.

Regarding `c1cn(-c2ccc(OCc3ccc(CN4CCCCC4)cc3)cc2)cn1`, the ED50 in experiment [1] is 4 mg/kg. This molecule came in with a Ki on Histamine H3 receptor [2] of 27 nM. For the same molecule, the Kb on Histamine H3 receptor [4] is 15.8 nM.

For the molecule `O=C(c1ccc(OCc2ccc(CN3CCCCC3)cc2)cc1)C1CC1`, in experiment [1], the 50% effect level (ED50) was put at a dose of 5.9 mg/kg. Moreover, the inhibition constant (Ki) on Histamine H3 receptor [2] came to 66 nM.

In turn, `c1cc(CN2CCCCC2)ccc1COc1ccc(CN2CCCCC2)cc1` registered an ED50 in experiment [1] of 9.6 mg/kg. Moreover, the affinity on Histamine H3 receptor [2], expressed as Ki, was 2.8 nM. Moreover, the Kb on Histamine H3 receptor [4] was 38 nM.

In turn, `c1ccc(Oc2ccc(OCc3ccc(CN4CCCCC4)cc3)cc2)cc1` registered a median effective dose (ED50) in experiment [1] greater than 10 mg/kg. In addition, the Ki at Histamine H3 receptor [2] stood at 530 nM.

`c1ccc(CCc2ccc(OCc3ccc(CN4CCCCC4)cc3)cc2)cc1` came in with an ED50 in experiment [1] of 30 mg/kg. For the same molecule, on Histamine H3 receptor [2], the Ki was 890 nM.

The molecule `Ic1ccc(OCc2ccc(CN3CCCCC3)cc2)cc1` returned an ED50 in experiment [1] greater than 10 mg/kg. This molecule also yielded a Ki at Histamine H3 receptor [2] of 107 nM.

`CCc1ccc(OCc2ccc(CN3CCCCC3)cc2)cc1` had an ED50 in experiment [1] of 2.2 mg/kg. In addition, the affinity at Histamine H3 receptor [2], expressed as Ki, was 163 nM.

For `O=C(c1ccc(OCc2ccc(CN3CCCCC3)cc2)cc1)C1CCCC1`, in experiment [1], the 50% effect level (ED50) was put at a dose of 2.8 mg/kg. This molecule also displayed a Ki at Histamine H3 receptor [2] of 157 nM. Besides, the Kb on Histamine H3 receptor [4] is 30.9 nM.

`Clc1ccc(OCc2ccc(CN3CCCCC3)cc2)cc1Cl` registered an ED50 in experiment [1] greater than 10 mg/kg. The same molecule had a Ki on Histamine H3 receptor [2] of 167 nM.

On to `CC(=O)c1ccc(OCc2ccc(CN3CCCCCC3)cc2)cc1`, for which, in experiment [1], the ED50 amounted to 4.3 mg/kg. This molecule also registered a Ki at Histamine H3 receptor [2] of 37 nM. Also, the Kb at Histamine H3 receptor [4] is 30.9 nM.

Molecule `CC(=O)c1ccc(OCCCc2c[nH]cn2)cc1` gave an ED50 in experiment [1] of 0.24 mg/kg. This molecule also displayed a Ki on Histamine H3 receptor [2] of 87 nM.

The molecule `CC(C)c1ccc(OCc2ccc(CN3CCCCC3)cc2)cc1` yielded an ED50 in experiment [1] of 3 mg/kg. On Histamine H3 receptor [2], this molecule returned a Ki of 253 nM.

In the case of `Cc1cccc(OCc2ccc(CN3CCCCC3)cc2)c1`, the ED50 in experiment [1] stood at 20 mg/kg. The Ki at Histamine H3 receptor [2] was 334 nM.

For `c1ccc(Cc2ccc(OCc3ccc(CN4CCCCC4)cc3)cc2)cc1`, the ED50 in experiment [1] was greater than 10 mg/kg. Further, the Ki on Histamine H3 receptor [2] was found to be 238 nM.

With `FC(F)(F)c1ccc(OCc2ccc(CN3CCCCC3)cc2)cc1`, the ED50 in experiment [1] is greater than 10 mg/kg. This molecule also displayed a Ki at Histamine H3 receptor [2] of 125 nM.

In experiment [1], `COc1ccc(OCc2ccc(CN3CCCCC3)cc2)cc1` gave an ED50 of 20 mg/kg. Also, the affinity at Histamine H3 receptor [2], expressed as Ki, was 119 nM.

In experiment [1], `Fc1ccc(OCc2ccc(CN3CCCCC3)cc2)cc1` registered an ED50 of 15 mg/kg. At Histamine H3 receptor [2], this molecule came in with a Ki of 123 nM.

As for `CCCCCc1ccc(OCc2ccc(CN3CCCCC3)cc2)cc1`, in experiment [1], the ED50 is 3 mg/kg.

The molecule `c1ccc(NCc2ccc(OCc3ccc(CN4CCCCC4)cc3)cc2)cc1` returned an ED50 in experiment [1] of 10 mg/kg. For the same molecule, the affinity at Histamine H3 receptor [2] corresponds to a Ki of 90 nM.

`Brc1ccc(OCc2ccc(CN3CCCCC3)cc2)cc1`: the ED50 in experiment [1] was greater than 10 mg/kg. Moreover, the Ki at Histamine H3 receptor [2] was 114 nM.

Turning to `CC(=O)c1ccc(OCc2ccc(CN3CCCCC3)cc2)cc1`, in experiment [1], the ED50 stood at 3.9 mg/kg. Besides, the Ki on Histamine H3 receptor [2] turned out to be 84 nM. The Kb is 61.7 nM at Histamine H3 receptor [4], 10200 nM on Histamine H2 receptor and 4570 nM on Histamine H1 receptor. Further, 10400 nM corresponded to half-maximal inhibition in experiment [5] (IC50).

For `c1ccc(COc2ccc(OCc3ccc(CN4CCCCC4)cc3)cc2)cc1`, in experiment [1], the 50% effective dose (ED50) is greater than 30 mg/kg. The molecule also showed a Ki on Histamine H3 receptor [2] of 550 nM.

Regarding `Cc1ccc(OCc2ccc(CN3CCCCC3)cc2)cc1C`, the ED50 in experiment [1] turned out to be 4.8 mg/kg. Besides, the Ki on Histamine H3 receptor [2] stood at 149 nM.

`Cc1cc(OCc2ccc(CN3CCCCC3)cc2)ccc1Cl` came in with an ED50 in experiment [1] greater than 10 mg/kg. Further, at Histamine H3 receptor [2], the Ki amounted to 42 nM.

`Fc1cc(OCc2ccc(CN3CCCCC3)cc2)ccc1Cl` had an ED50 in experiment [1] greater than 10 mg/kg. On Histamine H3 receptor [2], this molecule yielded a Ki of 95 nM.

In experiment [1], `Cc1ccc(OCc2ccc(CN3CCCCC3)cc2)cc1` yielded an ED50 of 1.8 mg/kg.

In turn, `CO/N=C(\C)c1ccc(OCc2ccc(CN3CCCCC3)cc2)cc1` gave a 50% effective dose (ED50) in experiment [1] of 6.4 mg/kg. The Ki on Histamine H3 receptor [2] turned out to be 129 nM. In addition, the Kb at Histamine H3 receptor [4] was 288 nM; on Histamine H2 receptor, 3980 nM; at Histamine H1 receptor it was 3470 nM.

In turn, `c1ccc(OCc2ccc(CN3CCCCC3)cc2)cc1` returned an ED50 in experiment [1] of 30 mg/kg. At Histamine H3 receptor [2], this molecule returned an inhibition constant Ki of 227 nM.

`c1cc(CN2CCCCC2)ccc1COc1ccc2c(c1)CCC2`: in experiment [1], it took a dose of 1.9 mg/kg to reach the 50% effect level (ED50). On Histamine H3 receptor [2], the Ki was determined as 87 nM.

The molecule `CCCc1ccc(OCc2ccc(CN3CCCCC3)cc2)cc1` came in with an ED50 in experiment [1] of 4.3 mg/kg. In addition, on Histamine H3 receptor [2], affinity was put at a Ki of 257 nM.

In experiment [1], `CCCCc1ccc(OCc2ccc(CN3CCCCC3)cc2)cc1` registered an ED50 of 2.8 mg/kg. The Ki on Histamine H3 receptor [2] is 169 nM.

As to `c1cc(CN2CCCCC2)ccc1COc1ccc(C2CCCC2)cc1`, it took a dose of 3.1 mg/kg to reach the 50% effect level in experiment [1] (ED50). Besides, affinity at Histamine H3 receptor [2] was put at a Ki of 201 nM.

The molecule `CC(=O)c1ccc(OCc2ccc(CN3CCCC3)cc2)cc1` had an ED50 in experiment [1] of 1.9 mg/kg. This molecule showed a Ki on Histamine H3 receptor [2] of 26 nM. The Kb was 18.2 nM at Histamine H3 receptor [4], 7760 nM at Histamine H2 receptor and 9330 nM at Histamine H1 receptor.

The molecule `C/C(=N\O)c1ccc(OCc2ccc(CN3CCCCC3)cc2)cc1` gave an ED50 in experiment [1] of 5 mg/kg. The molecule further displayed a Ki at Histamine H3 receptor [2] of 55 nM. Besides, the Kb is 85.1 nM at Histamine H3 receptor [4], 14100 nM at Histamine H2 receptor and 7940 nM on Histamine H1 receptor.

As a reminder, the ED50 is the midpoint of the dose-response relation. Low readings indicate greater potency, high ones weaker potency. A word on the Ki: it is a measure of affinity in units of concentration, obtained from inhibition or displacement. Read a high Ki as weaker binding. In general, IC50 refers to the concentration needed to halve the response being measured. Low readings indicate inhibition by little substance, high ones a need for much substance.

The values above are taken from ChEMBL document CHEMBL1136767, “Novel nonimidazole histamine H3 receptor antagonists: 1-(4-(phenoxymethyl)benzyl)piperidines and related compounds” (J Med Chem, 2003).
